This is an account of results in ChEMBL document CHEMBL4043082, “Clerodane Diterpenoid Glucosides from the Stems of Tinospora sinensis” (J Nat Prod, 2017).

The test system of one test is N9. The test can be described thus: Inhibition of LPS-induced nitric oxide production in mouse N9 cells by Griess reaction based assay. Type of test: functional, cell-based. An outline of the steps: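 N9 microglial cells activated with LPS; nitrite accumulation in culture supernatants measured by Griess reaction; microglial cell viability checked in parallel by MTT assay.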
A general note: Nitrite, measured by Griess reagent, commonly stands in for NO production.

The test system of a further test is HeLa. The test can be described thus: Cytotoxicity against human HeLa cells assessed as reduction in cell viability incubated for 48 hrs by MTT assay. The format is functional, cell-based. Put shortly:
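HeLa cells seeded at 8 × 10^3 per well, exposed in triplicate to 2.5, 5, 10, 20 and 50 μM of each compound at 37 °C for 48 h; doxorubicin as positive control. MTT (5 mg/mL) added for 4 h, formazan dissolved in DMSO, absorbance at 570 nm; IC50 by Logit method.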

On to `COc1cc(/C=C/C(=O)O[C@@H]2C[C@H](O)[C@H](OC(C)=O)[C@@H]3[C@@H]2CC[C@@]2(O)C(=O)O[C@H](c4ccoc4)C[C@@]32C)ccc1O[C@@H]1O[C@H](CO)[C@@H](O)[C@H](O)[C@H]1O`, for which the half-inhibitory concentration (IC50) (as a rule, the midpoint of a concentration-inhibition curve) is at least 100 µM in the test on N9 and at least 10 µM with HeLa.

Take `CC(=O)O[C@@H]1[C@@H]2[C@H](CC[C@@]3(O)C(=O)O[C@H](c4ccoc4)C[C@@]23C)[C@H](O[C@@H]2O[C@H](CO)[C@@H](O)[C@H](O)[C@H]2O)C[C@@H]1O`: the IC50 is at least 100 µM with N9 and at least 10 µM in the test on HeLa.

With `C[C@@]12C[C@@H](c3ccoc3)OC(=O)[C@]1(O)CC[C@H]1[C@H]2[C@@H](O)[C@@H](O)C[C@H]1O[C@@H]1O[C@H](CO)[C@@H](O)[C@H](O)[C@H]1O`, the IC50 was at least 100 µM in the test with N9 and 8.35 µM with HeLa.

With `COc1cc(/C=C/C(=O)O[C@@H]2CC[C@H](O)[C@@H]3[C@@H]2CC[C@@]2(O)C(=O)O[C@H](c4ccoc4)C[C@@]32C)ccc1O[C@@H]1O[C@H](CO)[C@@H](O)[C@H](O)[C@H]1O`, the IC50 in the test with N9 is at least 100 µM; in the test on HeLa, at least 10 µM.

Consider `COc1cccc2c1C(=O)c1c(O)c3c(c(O)c1C2=O)C[C@@](O)(C(=O)CO)C[C@@H]3O[C@H]1C[C@H](N)[C@H](O)[C@H](C)O1` [DOXORUBICIN], for which, in the test on HeLa, the IC50 came to 0.32 µM.

Turning to `CC(=O)O[C@@H]1[C@@H]2[C@H](CC[C@@]3(O)C(=O)O[C@H](c4ccoc4)C[C@@]23C)[C@H](O[C@@H]2O[C@H](CO)[C@@H](O)[C@H](O)[C@H]2O)C[C@@H]1OC(C)=O`, the IC50 is at least 100 µM in the test on N9 and at least 10 µM with HeLa.

Take `C[C@@]12C[C@@H](c3ccoc3)OC(=O)[C@]1(O)CC[C@]1(C)[C@H]2[C@H]2C=C[C@]1(O[C@@H]1O[C@H](CO)[C@@H](O)[C@H](O)[C@H]1O)C(=O)O2`: the IC50 is at least 100 µM with N9 and at least 10 µM in the test on HeLa.

For the molecule `CC(=O)O[C@H]1C[C@@H](O[C@@H]2O[C@H](CO)[C@@H](O)[C@H](O)[C@H]2O)[C@H]2CC[C@@]3(O)C(=O)O[C@H](c4ccoc4)C[C@@]3(C)[C@@H]2[C@H]1O`, the IC50 is at least 100 µM in the test with N9 and at least 10 µM in the test with HeLa.

Take `COc1cc(/C=C\C(=O)O[C@@H]2C[C@H](OC(C)=O)[C@H](O)[C@@H]3[C@@H]2CC[C@@]2(O)C(=O)O[C@H](c4ccoc4)C[C@@]32C)ccc1O[C@@H]1O[C@H](CO)[C@@H](O)[C@H](O)[C@H]1O`: the IC50 in the test on N9 was at least 100 µM; in the test on HeLa, at least 10 µM.

Turning to `COc1cc(/C=C/C(=O)O[C@H]2C[C@H](O)[C@H](O)[C@@H]3[C@@H]2CC[C@@]2(O)C(=O)O[C@H](c4ccoc4)C[C@@]32C)ccc1O[C@@H]1O[C@H](CO)[C@@H](O)[C@H](O)[C@H]1O`, the IC50 in the test with N9 is at least 100 µM; in the test with HeLa, at least 10 µM.

Consider `COc1cc(/C=C/C(=O)O[C@H]2C[C@H](OC(C)=O)[C@H](O)[C@@H]3[C@@H]2CC[C@@]2(O)C(=O)O[C@H](c4ccoc4)C[C@@]32C)ccc1O[C@@H]1O[C@H](CO)[C@@H](O)[C@H](O)[C@H]1O`, for which the results for the IC50 with N9 and in the test with HeLa were at least 100 µM and at least 10 µM, respectively.

Turning to `COc1cc(/C=C/C(=O)O[C@@H]2C[C@H](O)[C@H](O)[C@@H]3[C@@H]2CC[C@@]2(O)C(=O)O[C@H](c4ccoc4)C[C@@]32C)ccc1O[C@@H]1O[C@H](CO)[C@@H](O)[C@H](O)[C@H]1O`, the IC50 was at least 100 µM with N9 and at least 10 µM with HeLa.

As to `C[C@@]12CC[C@@]3(O)C(=O)O[C@H](c4ccoc4)C[C@@]3(C)[C@@H]1[C@@H](O[C@@H]1O[C@H](CO)[C@@H](O)[C@H](O)[C@H]1O)C=CC2=O`, the figures for the IC50 in the test with N9 and in the test on HeLa were at least 100 µM and at least 10 µM, respectively.

Consider `COc1cc(/C=C/C(=O)O[C@@H]2C[C@H](OC(C)=O)[C@H](O)[C@@H]3[C@@H]2CC[C@@]2(O)C(=O)O[C@H](c4ccoc4)C[C@@]32C)ccc1O[C@@H]1O[C@H](CO)[C@@H](O)[C@H](O)[C@H]1O`, for which the results for the IC50 in the test on N9 and in the test with HeLa were at least 100 µM and at least 10 µM, respectively.
